Only some compounds are listed: those with a hit (about 12% of all), similar ones and a draw of the others.
KCC2 mod: modulators of human KCC2 chloride dependent transport | hit rate 2.2% among 190,000 | KCC2 cells, thallium flux FluoZin-2 fluorescence | B-score of Tl+ flux slope (higher = more flux/activation; lower = inhibition) at 10 µM;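 active means thallium flux slope and its plate-corrected score both differing from the plate sample mean at a set confidence after two filtering rounds, in either direction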;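 further: slope of fluorescence scaled to starting intensity during 10 to 20 s after thallium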
Target sequence (Q9H2X9 whole entry, looked up): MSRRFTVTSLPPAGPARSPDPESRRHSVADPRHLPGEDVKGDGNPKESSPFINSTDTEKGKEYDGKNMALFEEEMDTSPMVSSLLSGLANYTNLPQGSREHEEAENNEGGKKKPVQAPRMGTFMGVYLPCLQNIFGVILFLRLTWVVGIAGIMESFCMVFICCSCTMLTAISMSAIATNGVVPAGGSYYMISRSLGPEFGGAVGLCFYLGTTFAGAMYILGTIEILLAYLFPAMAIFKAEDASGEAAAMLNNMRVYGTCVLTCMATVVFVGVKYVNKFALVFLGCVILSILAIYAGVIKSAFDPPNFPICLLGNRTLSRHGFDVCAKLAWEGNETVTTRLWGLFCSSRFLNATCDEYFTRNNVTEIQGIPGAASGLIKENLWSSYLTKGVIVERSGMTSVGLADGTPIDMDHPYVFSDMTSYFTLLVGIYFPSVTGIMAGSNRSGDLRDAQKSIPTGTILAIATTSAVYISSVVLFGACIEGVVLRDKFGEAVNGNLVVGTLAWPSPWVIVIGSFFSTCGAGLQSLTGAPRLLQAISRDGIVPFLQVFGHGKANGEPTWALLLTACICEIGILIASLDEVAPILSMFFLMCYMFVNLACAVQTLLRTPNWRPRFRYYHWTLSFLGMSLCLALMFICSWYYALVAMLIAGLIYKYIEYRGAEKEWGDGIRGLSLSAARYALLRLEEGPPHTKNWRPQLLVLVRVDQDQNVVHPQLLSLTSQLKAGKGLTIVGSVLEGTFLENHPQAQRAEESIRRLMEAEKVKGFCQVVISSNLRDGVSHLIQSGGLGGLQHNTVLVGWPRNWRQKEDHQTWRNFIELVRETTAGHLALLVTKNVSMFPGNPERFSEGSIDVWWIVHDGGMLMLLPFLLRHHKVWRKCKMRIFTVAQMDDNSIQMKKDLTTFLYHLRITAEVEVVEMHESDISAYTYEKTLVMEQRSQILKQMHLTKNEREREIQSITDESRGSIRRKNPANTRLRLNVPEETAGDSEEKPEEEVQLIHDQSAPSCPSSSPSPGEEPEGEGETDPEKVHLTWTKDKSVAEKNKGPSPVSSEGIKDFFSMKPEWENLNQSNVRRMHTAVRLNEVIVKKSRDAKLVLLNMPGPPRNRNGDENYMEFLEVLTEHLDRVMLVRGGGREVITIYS
Diaphorase act: counter-screen for diaphorase-based assays: diaphorase activators and chemical reducers | AID 1229 | Diaphorase/resazurin coupled assay, resorufin fluorescence, 16 min; stronger effect = higher value; 1 = vehicle wells, 0 = NADH-free wells | activation factor at 20 µM | hit rate 0.005% among 190,000;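 active means diaphorase activity raised at least twofold by the compound at 20 µM; inactive means activation factor below 2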
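System – purified diaphorase enzyme from Clostridium kluyveri · Input – enzyme 0.07 U/mL final · Also added – final NADH 0.114 mM, resazurin 0.1 mM · Measured by – fluorescence of resorufin, 544 nm excitation, 590 nm emission · Timing – 16 min enzyme reaction, ambient temperature · Measure – resorufin increase flagging diaphorase activators or reducers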
Diaph inh CS: diaphorase inhibition or chemical oxidation counter-screen | hit rate 0.69% among 190,000 | diaphorase resazurin-to-resorufin fluorescence, NADH, 16 min; bacterial (C. kluyveri) enzyme, not human | AID 1217 | inhibition, % at 20 µM;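 active means primary screen inhibition at 20 µM above a set limit, cut at about 50% in these data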
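Test system: Clostridium kluyveri diaphorase enzyme / Quantity: diaphorase at 0.14 U/mL in enzyme working solution / Incubation: 16-min room-temperature incubation before reading / Benchmarks: NADH-free wells as positive control, DMSO-only neutral wells / Signal: resorufin fluorescence 544/590 nm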
WT yeast gro inh: growth inhibition of WT yeast, mitochondrial fusion screen | mitochondrial fusion phenotypic screen, WT strain | inhibition, % at 10 µM | hit rate 2.1% among 190,000 | AID 1362; in the data active means inhibition above about 58%; tested in S. cerevisiae
Lmaj promast: Leishmania major promastigote growth inhibition. Leishmania major promastigotes, resazurin fluorescence viability. inhibition, % at 10 µM. hit rate 9% among 200,000. AID 1063; in the data active means inhibition above about 50%;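 further: promastigotes grown with compound for 44 hours at 28 °C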
ROMK mod: modulators of human ROMK potassium channel. P48048. Tet-inducible ROMK, thallium flux fluorescence; actives lie on both sides. B-score at 10 µM. hit rate 2% among 130,000. AID 1918;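 active means signal ratio slope over the read window, or its plate-corrected B-score, at least 3 SD from the plate mean, either direction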;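 further: B-score of the F/F0 ratio slope over 7 to 12 s after thallium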
KCC2 secondary: confirmation of human KCC2 transport modulators. HEK293-KCC2, thallium flux, FluoZin2 fluorescence; stronger effect = higher value. hit rate 15% among 3,700. normalised thallium flux (F/F0 slope) at 10 µM. shares compounds with KCC2 mod;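 active means thallium flux slope above the same plate's solvent-only control mean plus 3 SD; inconclusive means the two replicate wells disagree; inactive means no significant difference from solvent-only control wells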
KCC2 bumet counter: thallium flux despite bumetanide block in KCC2 cells, secondary assay 3 | HEK293-KCC2 + bumetanide/ouabain, thallium flux FluoZin2; stronger effect = higher value | normalized thallium flux at 10 µM | shares compounds with KCC2 mod | hit rate 49% among 3,700;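 active means thallium entry rate above the same plate's blocked-transporter control wells by more than 3 SD; inconclusive means the two repeat wells disagree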;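 further: raw slope of fluorescence over initial fluorescence between 10 and 20 s after thallium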
KCC2 sec2: confirmation of human KCC2 transport modulators. AID 1715. shares compounds with KCC2 mod. normalized thallium flux at 10 µM. HEK293-KCC2, thallium flux FluoZin2 fluorescence; actives lie on both sides; F/F0 rise rate, 10–20 s post-thallium. hit rate 23% among 3,700;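 active means thallium flux slope more than 3 SD above or below the plate's solvent-only control mean, mostly below; inconclusive means the two repeat wells disagreed; inactive means no significant shift from solvent-only controls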
HEK293 Tl flux: acts in parental HEK cells, KCC2 counter-screen | AID 1716 | thallium flux rate (normalised fluorescence) at 10 µM | shares compounds with KCC2 mod | HEK293 parental cells, thallium flux FluoZin2, ouabain; baseline-ratio fluorescence slope, 10–20 s after thallium | hit rate 46% among 3,700;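 active means thallium flux rate significantly above the same plate's solvent-only control wells, beyond their mean plus 3 SD; inconclusive means the two replicate wells gave conflicting results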
KCC2 ouabain: KCC2 (human) modulation, ouabain retest | shares compounds with KCC2 mod | HEK293-KCC2, thallium flux FluoZin2 fluorescence; bidirectional: low = inhibitor, high = activator | raw Tl+ flux slope (below DMSO = inhibition, above = activation) at 10 µM | hit rate 48% among 3,700;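 active means thallium flux slope beyond 3 SD from same-plate DMSO control mean in most replicates, usually higher, sometimes lower; inconclusive means repeat tests gave conflicting results; inactive means no significant difference from controls in most replicates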;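 further: slope of initial-normalized fluorescence between seconds 10 and 20 after thallium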
HEK counter2: counter-screen for KCC2 modulators: effect in parental HEK293 cells; shares compounds with KCC2 mod; thallium flux FluoZin-2 fluorescence slope; thallium flux slope at 10 µM; hit rate 33% among 3,700;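 active means thallium flux slope above the same plate's solvent-control mean plus 3 SD in both duplicate wells; inconclusive means duplicate wells that disagreed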;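 further: run without ouabain in cells lacking the KCC2 cotransporter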
Hits are given with their value.

`Cc1nn(-c2ccccc2)c2nc(-c3ccncc3)cc(C(=O)NCc3ccco3)c12` gave KCC2 mod inactive, Diaphorase act inactive, Diaph inh CS inactive, WT yeast gro inh inactive, Lmaj promast inactive and ROMK mod inactive.
`Cc1ccc(-c2cc(Cc3ccccn3)c(=O)[nH]n2)cc1` gave KCC2 mod inactive, ROMK mod inactive, KCC2 secondary inactive, KCC2 bumet counter 0.0086, KCC2 sec2 inactive, HEK293 Tl flux inactive, KCC2 ouabain inactive and HEK counter2 inactive.
Screening O=C(NC(=S)Nc1ccccc1N1CCOCC1)c1ccc([N+](=O)[O-])cc1 returned KCC2 mod inactive, Diaphorase act inactive, Diaph inh CS inactive, WT yeast gro inh inactive, Lmaj promast inactive and ROMK mod inactive.
For O=C(NC1CCCCCC1)c1ccc[nH]c1=S the results were KCC2 mod 12.4, Diaphorase act inactive, Diaph inh CS inactive, WT yeast gro inh inactive, Lmaj promast inactive, ROMK mod inactive, KCC2 secondary 0.0134, KCC2 bumet counter 0.0388, KCC2 sec2 inactive, HEK293 Tl flux 0.0159, KCC2 ouabain 0.0375 and HEK counter2 0.0112.
`CC(C)(C)NC(=O)CC1C(=O)NCCN1Cc1c(F)cccc1Cl` (stereo not given) gave KCC2 mod inactive, Diaphorase act inactive, Diaph inh CS inactive, WT yeast gro inh inactive, Lmaj promast inactive and ROMK mod inactive.
For COc1ccc(/C(C)=N/NC(=O)CNC(=O)c2cccs2)cc1OC the results were KCC2 mod inactive, Diaphorase act inactive, Diaph inh CS inactive, WT yeast gro inh inactive, Lmaj promast inactive and ROMK mod inactive.
COc1ccc(-c2nn(C)c(=O)c3ccccc23)cc1NS(C)(=O)=O was read as Diaphorase act inactive, Diaph inh CS inactive, WT yeast gro inh inactive, Lmaj promast inactive, ROMK mod inactive, KCC2 secondary inactive, KCC2 bumet counter inactive, KCC2 sec2 inactive, HEK293 Tl flux inactive, KCC2 ouabain inactive and HEK counter2 inactive.
Cc1sc(N/N=C/C=C/c2ccccc2)nc1-c1ccccc1 was read as Diaphorase act inactive, Diaph inh CS inactive, WT yeast gro inh inactive and Lmaj promast inactive.
For CC1CC(C)CN(S(=O)(=O)c2ccc(C(=O)Nc3nnc(-c4cccs4)o3)cc2)C1 (stereo not given) the results were KCC2 mod 12, Diaphorase act inactive, Diaph inh CS inactive, WT yeast gro inh inactive, Lmaj promast 99.7, ROMK mod inactive, KCC2 secondary inactive, KCC2 bumet counter 0.0321, KCC2 sec2 0.0415, HEK293 Tl flux 0.0251, KCC2 ouabain 0.034 and HEK counter2 0.0243.
Screening O=C(CN(CC1CCCO1)C(=O)CCC(=O)Nc1nccs1)NCc1ccccc1 (stereo not given) returned KCC2 mod inactive, Diaphorase act inactive, Diaph inh CS inactive, WT yeast gro inh inactive, Lmaj promast inactive and ROMK mod inactive.
N#Cc1nc(Cc2cccc3ccccc23)oc1NCCCN1CCOCC1 was read as KCC2 mod -5.6, Diaphorase act inactive, Diaph inh CS inactive, WT yeast gro inh inactive, Lmaj promast inactive, ROMK mod inactive, KCC2 secondary inconclusive, KCC2 bumet counter inactive, KCC2 sec2 inactive, HEK293 Tl flux inactive, KCC2 ouabain 0.014 and HEK counter2 0.011.
Screening CC1CCC/C(=N\NC(=S)NCc2ccccc2)C1 (stereo not given) returned KCC2 mod 8.05, Diaphorase act inactive, Diaph inh CS inactive, WT yeast gro inh inactive, Lmaj promast inactive, KCC2 secondary inactive, KCC2 bumet counter 0.0104, KCC2 sec2 inactive, HEK293 Tl flux inconclusive, KCC2 ouabain inactive and HEK counter2 inactive.
For CCN(Cc1ccccc1)C(=O)c1cc(COc2c(F)cccc2F)on1 the results were KCC2 mod -4.68, KCC2 secondary inactive, KCC2 bumet counter inactive, KCC2 sec2 inactive, HEK293 Tl flux inactive, KCC2 ouabain 0.0143 and HEK counter2 inconclusive.
Screening Cn1c(O)c(C=NCC2CCNCC2)c(=O)n(C)c1=O returned KCC2 mod inactive, Diaphorase act inactive, Diaph inh CS inactive, WT yeast gro inh inactive, Lmaj promast inactive and ROMK mod inactive.
For Cc1ccc(C)c(Cn2nnc3c(=O)[nH]c(C(=O)NCc4ccco4)nc32)c1 the results were KCC2 mod -5.7, Diaphorase act inactive, Diaph inh CS inactive, WT yeast gro inh inactive, Lmaj promast inactive, ROMK mod inactive, KCC2 secondary inactive, KCC2 bumet counter inactive, KCC2 sec2 0.023, HEK293 Tl flux 0.0062, KCC2 ouabain 0.014 and HEK counter2 inconclusive.
Screening CCCOC(=O)Nc1nc2ccccc2o1 returned Diaphorase act inactive, Diaph inh CS inactive, WT yeast gro inh inactive, Lmaj promast inactive and ROMK mod inactive.
`O=C(N/N=C/c1ccccn1)c1cc(-c2ccccc2)nc2ccccc12` gave KCC2 mod 12, KCC2 secondary inactive, KCC2 bumet counter 0.023, KCC2 sec2 inactive, HEK293 Tl flux 0.01, KCC2 ouabain inconclusive and HEK counter2 inactive.
For Cc1ccc(-n2[nH]c(C)c(/C=N/c3cccc(C)n3)c2=O)cc1 the results were KCC2 mod 4.9, ROMK mod inactive, KCC2 secondary inactive, KCC2 bumet counter 0.013, KCC2 sec2 inactive, HEK293 Tl flux 0.013, KCC2 ouabain inconclusive and HEK counter2 inactive.
For CCCCCCCCCC(=O)NNC(=O)c1c(O)c2ccccc2n(CCC)c1=O the results were KCC2 mod 3.9, Diaphorase act inactive, Diaph inh CS inactive, WT yeast gro inh inactive, Lmaj promast inactive, ROMK mod inactive, KCC2 secondary inactive, KCC2 bumet counter 0.0099, KCC2 sec2 inactive, HEK293 Tl flux 0.0092, KCC2 ouabain inactive and HEK counter2 inactive.
